Reference: PMC6110378 (The Pediatric Infectious Disease Journal, 2018)
Converted amounts (≈) assume the structure as drawn. Starred links: 1 amine or outer side, 2 acyl side, 3 side chain; linkers in the order of their positions; H or OH if unused. Positions of bridges follow the written chain, without caps; N, C: chain ends. Non-standard residues stand in square brackets, D forms with d. Residues, ends and D or L forms follow the SMILES beside them. *: point of attachment. hTyr(3S-OH,4S-OH,3'-OSO3H) = N[C@H](C(=O)O)[C@H](O)[C@@H](O)c1ccc(O)c(OS(=O)(=O)O)c1; Orn(4R-OH,5R-OH) = O=C([C@H](C[C@@H](O)[C@@H](O)N[*:3])N[*:1])[*:2]; Pro(3S-OH,4S-Me) = C[C@H]1CN[C@H](C(=O)O)[C@H]1O; X1 = CCCCCOc1ccc(-c2cc(-c3ccc(C(=O)*)cc3)no2)cc1; Gln(3R-OH) = NC(=O)C[C@@H](O)[C@H](N)C(=O)O; Hyp = O=C(O)[C@@H]1C[C@@H](O)CN1

Columns and labels:
[1] = system: Candida; test: MIC values of isolates from infants with invasive candidiasis; assay type: cell-based
[2] = Population PK model; assay type: in vivo, human infants; details: 2-compartment population PK model, 64 infants
In short: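 The dataset was 287 HPLC-measured plasma concentrations from 64 infants aged 3–119 days in 4 pediatric trials, at doses of 0.75–10 mg/kg. A 2-compartment model was fitted in Pmetrics, with infusion into the central compartment and observations weighted by inverse assay variance. Clearance was allometrically scaled. Clearance and volume were normalized to the 1.8 kg mean weight. Kcp and Kpc are central↔peripheral transfer rates. Fit was assessed from observed versus predicted values, r2, bias and imprecision.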

[3] = system: hematogenous Candida meningoencephalitis; details: rabbit model of hematogenous Candida meningoencephalitis; cited from earlier work

CCCCCOc1ccc(-c2cc(-c3ccc(C(=O)N[C@H]4C[C@@H](O)[C@@H](O)NC(=O)[C@@H]5[C@@H](O)[C@@H](C)CN5C(=O)[C@H]([C@H](O)CC(N)=O)NC(=O)[C@H]([C@H](O)[C@@H](O)c5ccc(O)c(OS(=O)(=O)O)c5)NC(=O)[C@@H]5C[C@@H](O)CN5C(=O)[C@H]([C@@H](C)O)NC4=O)cc3)no2)cc1 [micafungin] (X1-[Orn(4R-OH,5R-OH)]T[Hyp][hTyr(3S-OH,4S-OH,3'-OSO3H)][Gln(3R-OH)][Pro(3S-OH,4S-Me)]; lactam 1-C)
MIC90 ([1]; isolates of infants in the 2 mg/kg study (n = 17)): 1 µg/mL (≈ 0.787 µM) | MIC90 ([1]; isolates of infants in the 10 mg/kg study (n = 12)): 2 µg/mL (≈ 1.57 µM) | Vstd (volume in the central compartment), median ([2]; normalized to 1.8 kg, median): 0.43 L/1.8 kg | Kcp (rate of drug moving from the central to the peripheral compartment), mean ([2]; mean (range)): 1.74 (0.035–5.966) h^–1 | Kpc (rate of drug moving from the peripheral to the central compartment), mean ([2]; mean (range)): 1.92 (0.090–5.970) h^–1 | Kcp, median ([2]; median): 0.99 h^–1 | Kpc, median ([2]; median): 2.00 h^–1 | AUC:MIC ratio PD target for near-maximal effect [3]: 1332 | CNS PD target AUC for near-maximal effect [3]: approximately 166.5 mg·h/L
